Rows were chosen to be rich in hits. Some 9.6% of all compounds tested hit in one or more screens of this group.
BaF3 parental: counter-screen for JAK2V617F inhibitors: parental Ba/F3 viability inhibitors | CellTiter-Glo ATP luminescence | inhibition, % at 5.6 µM | actives 1.1% (n = 220,000) | AID 1486;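 active = inhibition above a per-campaign cutoff, the mean inhibition of all tested compounds plus 3 SD, cut at about 27% in these data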;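 note: 0% = DMSO wells and 100% = JAK Inhibitor I control wells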
b-catenin transl: modulators of beta-catenin nuclear translocation; AID 1665; actives 0.3% (n = 190,000); nuclear translocation activity, % at 5 µM; HeLa beta-catenin nuclear translocation, immunofluorescence imaging;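 active = nuclear translocation activity above 50% at 5 µM, with a well cell count of 50 or more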;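 note: per-cell ratio of nuclear to cytoplasmic median beta-catenin stain intensity; plate controls were DMSO negative control for no effect and GSK-3 inhibitor IX positive control for full effect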
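Test system: human HeLa cells, native beta-catenin. Compound dosing: 5 µM primary single dose, 0.1% DMSO, 0.02–20 µM confirmation series. Incubation: compound exposure 24 h at 37°C. Detection: beta-catenin immunostaining with DAPI counterstain, 20x imaging, 6 fields/well. Read-out basis: Nuclear/cytoplasmic beta-catenin signal ratio, % activation.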
L major viab: reduces viability of Leishmania major promastigotes; actives 9% (n = 200,000); inhibition, % at 10 µM; resazurin fluorescence viability; AID 1063; in the data active = inhibition above about 50%;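 note: promastigotes grown with compound for 44 hours at 28 °C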
Ba/F3 V617F tox: lowers viability of Ba/F3 cells expressing EpoR and JAK2V617F; ATP luminescence; inhibition, % at 5.6 µM; actives 1.1% (n = 220,000);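 active = inhibition above the campaign mean plus 3 SD over all tested compounds, cut at about 24% in these data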;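 note: cytokine-independent growth of Ba/F3 cells driven by EpoR plus mutant JAK2; 0% = DMSO-treated cells and 100% = JAK inhibitor I control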
MT stabilize HCS: microtubule stabilizers in HeLa cells; actives 0.83% (n = 200,000); HeLa tubulin immunostaining HCS, 24 h; share of cells brighter than vehicle mean+2SD; % tubulin-high responders, % at 10 µM;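 active = plate Z-score above 3 for both tubulin-high and condensed-nucleus cell shares, with cell loss under 80%, at 10 µM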;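 note: anti alpha tubulin signal scored within the nucleus-defined area of each cell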
APP 5UTR inh: APP translation inhibition | inhibition, % at 2 µM | actives 0.82% (n = 190,000) | AID 1285 | SH-SY5Y APP 5'UTR-luciferase reporter, luminescence;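 active = inhibition above a set limit, derived from the sample mean plus 3 SD, cut at about 45% in these data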
Numbers without * were called inactive; nt = no result shown.

SMILES | BaF3 parental | b-catenin transl | L major viab | Ba/F3 V617F tox | MT stabilize HCS | APP 5UTR inh
O=C(NC(c1ccccc1)c1cc(Cl)c2cccnc2c1O)c1cccnc1 (configuration not stated) | 5.2 | nt | 98.0* | -1.0 | 4.5 | nt
Cc1nc2ccc(NC(=O)NC(=O)c3c(Cl)cccc3Cl)cc2o1 | -4.3 | 0.7 | nt | -4.1 | nt | nt
c1ccc(Nc2c3c(nc4ccccc24)CCC3)cc1 | 8.2 | -0.3 | 75.9* | 3.2 | 1.5 | -7.7
O=C(N/N=C/c1ccccc1OCc1ccccc1)c1cccnc1 | 6.1 | -0.3 | 74.7* | 1.4 | 2.9 | -11.1
Cc1ccc(NC(=O)c2c(O)c3ccccc3n(C)c2=O)nc1 | 7.3 | -5.5 | 70.9* | -0.7 | 4.8 | -38.1
COc1ccc(C(=O)/C=C/C(=O)N(CC(=O)NC2CCCCC2)Cc2cccs2)c(O)c1 | 4.2 | 0.6 | 30.5 | 4.8 | 2.0 | 77.4*
CC(=O)N1CCN(c2ccc(NCc3ccc(C)s3)cc2)CC1 | 4.3 | nt | -10.6 | -1.8 | 2.5 | nt
CC(=O)Nc1ccc(NC(C)=C(C#N)C#N)cc1 | 2.9 | -2.0 | -4.8 | -0.4 | 2.0 | 5.6
CN(C)CCCNc1c2c(nc3cc(-c4cccc(F)c4)nn13)CCC2 | 3.6 | 0.3 | 8.5 | 2.4 | 0.8 | -22.7
O=c1[nH]c(NCc2ccco2)nnc1Cc1ccccc1Cl | 12.4 | 3.1 | 1.0 | 3.8 | 58.7* | 12.5
CCOC(=O)N=Nc1c(O)n(CC(=O)OC)c2ccccc12 | 2.3 | -0.3 | 2.5 | 5.8 | 4.1 | -4.3
O=C(NN1CCOCC1)NC12CC3CC(CC(C3)C1)C2 | -0.1 | 0.7 | nt | -2.8 | nt | nt
Clc1ccc(C2CC(c3ccco3)n3ncnc3N2)cc1Cl (configuration not stated) | 1.4 | 2.4 | 51.4* | -6.2 | 2.7 | 10.9
CN(c1ccccc1)S(=O)(=O)c1cccc(C(=O)Nc2ccc3c(c2)CCC3)c1 | 5.9 | -0.9 | 75.2* | 1.4 | 2.4 | -2.5
CCOC(=O)c1ccc(NC(=S)NCCCN2CCN(C3CCCCC3)CC2)cc1 | 6.7 | 0.7 | 53.2* | 2.6 | 0.9 | -3.8
N#Cc1c(N)c(C#N)c(-c2ccc3c(c2)OCO3)c2c1CCCC2 | nt | -4.3 | nt | nt | nt | nt
Cc1cc(NS(=O)(=O)c2ccc(N3C(=O)C4C5C=CC(C5)C4C3=O)cc2)nc(C)n1 (configuration not stated) | 7.6 | -1.2 | -7.4 | 1.7 | 4.0 | -0.1
Cn1c(=O)c2c(nc(Sc3ncnn3CC(=O)NC(C)(C)C)n2C)n(C)c1=O | -0.6 | -0.2 | -5.3 | 1.6 | 4.7 | -23.4
O=C(Nc1ccc(S(=O)(=O)Nc2nccs2)cc1)c1cccc(N2C(=O)c3ccccc3C2=O)c1 | 1.6 | -3.4 | -5.2 | -2.5 | 5.2 | -29.8
CCCCN(CCCC)S(=O)(=O)c1ccc(OC)c2ncccc12 | 0.9 | -0.7 | 74.6* | 3.9 | 3.3 | -28.7
c1ccc2c(c1)CCN(Cc1nnnn1Cc1ccc3c(c1)OCO3)C2 | 7.2 | -2.1 | 11.0 | 1.9 | 3.8 | -0.4
Cc1ccsc1C(=O)C1CCCN(Cc2cn(C)nc2-c2ccccc2)C1 (configuration not stated) | 7.7 | 1.4 | 6.3 | -1.5 | 1.0 | -6.5
COc1ccc(OC)c(NC(=O)CN(c2ccc(C)cc2)S(=O)(=O)c2c(C)noc2C)c1 | 0.1 | -4.5 | 74.7* | -1.4 | 2.0 | -9.9
CCOc1ccc(NC(=O)C(CC)NC(=O)c2ccccc2CO)cc1 (configuration not stated) | -1.6 | nt | -2.6 | 3.4 | 2.4 | -6.6
CC(C)NS(=O)(=O)c1ccc(CCC(=O)NCc2cccnc2)cc1 | 9.1 | -2.6 | -8.2 | 1.2 | 1.6 | -3.5
SMILES | BaF3 parental | b-catenin transl | L major viab | Ba/F3 V617F tox | MT stabilize HCS | APP 5UTR inh
CC(OCC(O)CN(C)CCOc1ccccc1)c1ccc(Cl)cc1 (configuration not stated) | 4.5 | -2.9 | 99.0* | 5.1 | 2.8 | 7.8
O=C(O)Cn1cc(/C=N/NC(=O)c2cc3cc(Br)ccc3o2)c2ccccc21 | 0.5 | 0.0 | nt | -1.0 | nt | nt
O=[N+]([O-])c1cccc(P(=O)(O)c2cccc([N+](=O)[O-])c2)c1 | 2.5 | 1.5 | nt | -3.9 | nt | nt
COc1ccccc1/C=C/C=N/N1CCN(Cc2ccc(Cl)cc2)CC1 | 5.8 | 0.1 | 85.3* | 2.1 | 1.3 | -2.5
O=C(c1ccc2c3c(cccc13)CC2)C1CCCN(C(=O)c2cccnc2)C1 (configuration not stated) | 10.3 | -1.5 | 0.1 | 1.7 | 1.4 | -1.4
C#CCn1cc(/C=N/NC(=O)c2cc3ccccc3o2)c2ccccc21 | 2.6 | 2.5 | 3.5 | -2.1 | 27.3* | -4.3
S=C(Nc1ccc(Oc2ccccc2)cc1)NC1CCCC1 | 8.1 | 1.1 | 44.5 | 4.1 | 2.7 | -6.9
O=C(c1ccc(S(=O)(=O)NCc2ccco2)cc1)N1CCN(Cc2ccc3c(c2)OCO3)CC1 | 2.2 | -2.9 | 87.8* | -0.1 | 3.2 | 3.9
COc1cccc(/C=N/NC(=O)CCCc2ccc(OC)c(C)c2)c1 | 4.1 | -1.1 | 7.0 | -1.0 | 1.8 | 12.9

High-throughput results: PubChem, several laboratories
